Measurements taken from ChEMBL document CHEMBL4513216, “Probing the Open Global Health Chemical Diversity Library for Multistage-Active Starting Points for Next-Generation Antimalarials” (ACS Infect Dis, 2020).

Experiment: Toxicity liver stage against HepG2, at 10uM
Type: cell-based
Design: test concentration 10 uM, cell line HepG2-A16-CD81EGFP
Conditions: human, HepG2-A16-CD81EGFP cells; read-out: INHIBITION
Method in brief: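 Uninfected HepG2-A16-CD81EGFP cells, 3 × 10^3 per well, 1536-well, plated on prespotted compound at 10 μM final, parasite-free screening media added to match infected plates; puromycin 10 μM positive, DMSO 0.5% negative; run in parallel with 48 h PbLuc assay at 37 °C, 5% CO2; viability by CellTiter-Glo luminescence, normalized to controls.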

| Structure (SMILES) | cytotoxicity at 10 µM [%] |
| --- | --- |
| Cc1[nH]ccc1C(=O)N1CCN(C)C2(CCC(=O)N(C)CC2)C1 (stereo not given) | 5.95 |
| CNC(=O)[C@@H]1C[C@@H](N)CN1Cc1cc2cc(C)cc(C)c2[nH]c1=O | -5.23 |
| Cc1cc(=O)n2ncnc2n1CC(O)c1cc(Cl)ccc1Cl (stereo not given) | 3.19 |
| CCc1n[nH]c(C(=O)N2CCN(c3ccc4ccccc4c3)CC2)c1C | -3.03 |
| C[C@@H]1C[C@H]2CN(C(=O)C3=CCCCC3)C[C@H]2O1 | 7.18 |
| O[C@@H]1CN(Cc2cccc(F)c2)CC[C@H]1NCc1ccccn1 | -1.6 |
| O=C1CCCN1Cc1ncn2c1CN(C(=O)c1cccc(F)c1)CCC2 | -12.1 |
| CN(CCCO)c1nc(-c2ccc(C(N)=O)cc2)nc2c1CCNC2 | -2.86 |
| CCCn1ccnc1CN1C[C@@H](CN2CCCN(C)CC2)[C@@H](CO)C1 | 2.81 |
| O=C(Cc1ccc(-c2ccccc2)cc1)N1CCOCC(O)C1 (stereo not given) | 1.51 |
| O=C(C1CCOCC1)N1CC[C@@](O)(c2ccccc2)[C@H]2CCCC[C@@H]21 | -8.35 |
| CN(C)CCOCC1CN(Cc2cccs2)Cc2ccnn2C1 (stereo not given) | -0.903 |
| Cc1cnn(CC2CCCCN2C(=O)c2n[nH]c3ccccc23)c1 (stereo not given) | -8.25 |
| COc1ncccc1NC(=O)N(CC(C)C)C1CC1 | -0.874 |
| Cc1cccc2cc(CN3CCC(O)(CN4CCCC4)CC3)c(=O)[nH]c12 | -14.9 |
| COc1ccc2c(c1)CCCN(C(C)C(=O)NC(N)=O)C2 (stereo not given) | 8.66 |
| O=C(NCCn1cccn1)Nc1cc(C(=O)N2CCOCC2)ccc1Cl | -46.6 |
| CCNc1cc2c(nn1)CCN(C(=O)Cc1ccc3c(c1)CCO3)C2 | 1.42 |
| Cc1nn(C)c2sc(C(=O)N3CCCC(n4ccnc4C)C3)cc12 (stereo not given) | -10 |
| Cc1ccc(CCC(=O)N(C)CCN2CCOCC2)c(C)c1 | -4.51 |
| Fc1cccc(-c2nnn3c2COC(CNCc2cccs2)C3)c1 (stereo not given) | 1.07 |
| CCc1nnc2n1CCN(C(=O)CCOc1ccc(C)cc1C)C2 | 2.93 |

| Structure (SMILES) | cytotoxicity at 10 µM [%] |
| --- | --- |
| c1cncc(COCc2nnc3n2CCN(Cc2ccsc2)C3)c1 | -21.6 |
| CN1[C@H](Cn2cncn2)C[C@@H]2CN(Cc3ccsc3)CC[C@@H]21 | -118 |
| CCn1ccnc1CN(C)c1cc(C2CC2)ncn1 | -47.9 |
| CN(Cc1ccco1)Cc1cnc2n1CCN(S(C)(=O)=O)CC2 | -2.75 |
| CC(C)CN(CC(O)c1ccc(F)cc1)C(=O)c1cc[nH]n1 (stereo not given) | -5.71 |
| COc1ccc(Nc2nc3c(C)nn(C)c3c(=O)n2C)c(OC)c1 | -6.89 |
| Cc1cc(C(=O)N2CCCCC2c2nc3cc(F)ccc3[nH]2)nn1C (stereo not given) | 4.42 |
| c1cncc(OC[C@@H]2CCC[C@@]23CNCCO3)c1 | 10.5 |
| O=C1NCCN1C1CCN(Cc2coc(-c3ccccc3)n2)CC1 | -1.54 |
| CC(=O)c1cccc(CN2CCCC23CCN(c2ccccn2)CC3)c1 | -15.4 |
| COc1cccc(C(C(=O)O)N2CCSCC2)c1F (stereo not given) | -12.9 |
| NCc1ccnc(Oc2ccc(F)cc2)c1 | 12.4 |
| Cc1nc(CN(C)C(=O)c2cccc(CC3CCNCC3)c2)no1 | -5.56 |
| COCCCN1CC2(CCN(Cc3ncc[nH]3)CC2)CC1=O | -2.89 |
| Cc1nn(C2CCS(=O)(=O)C2)c(C)c1CC(=O)NCc1ccccc1Cl (stereo not given) | -0.178 |
| O=C(O)c1ccc(OC2CCOCC2)cc1 | -6.11 |
| COc1ccc(F)cc1S(=O)(=O)N1CCC(Oc2ccc(Cl)cn2)CC1 | 8.05 |
| CN(Cc1ccncc1)C(=O)Nc1cnn(CC2CCCO2)c1 (stereo not given) | -0.291 |
| CC(O)CN1CCN(C(=O)c2sccc2C2CC2)CC1 (stereo not given) | 1.83 |
| COc1ccccc1OCc1cc(C(=O)N2CC(O)C2)n[nH]1 | -1.02 |
| Cc1cc2[nH]c(CN3CCOC(c4ccc(Cl)cc4)C3)cc(=O)n2n1 (stereo not given) | 1.91 |
| CC(C)OCCN1CCC(C(=O)c2cc(F)ccc2F)CC1 | -8.63 |

| Structure (SMILES) | cytotoxicity at 10 µM [%] |
| --- | --- |
| O=C(O)c1nnn(-c2ccc(OC(F)(F)F)cc2)c1-c1ccncc1 | -5.85 |
| CN(C)S(=O)(=O)N1CCC2(CCCN(Cc3ccc(F)cc3)C2=O)C1 (stereo not given) | -9.67 |
| CN1C[C@@H]2CC[C@H]1CN(C(=O)COCc1nc3ccc(F)cc3[nH]1)C2 | -1.88 |
| CC(CC(=O)Nc1ccc(C(=O)N(C)C)c(Cl)c1)n1cccc1 (stereo not given) | 7.07 |
| COc1ncc(NS(=O)(=O)c2ccc(OC)c(C)c2)c(OC)n1 | 34.8 |
| CC(C)(CN1CCCC1)CN1CCC(Cn2cc(CCO)nn2)CC1 | 1.87 |
| O=C(NCCO)Nc1cccc(Cl)c1SC(F)F | 5.98 |
| Cc1cccc2c1nc1n2[C@@H](CNC2CCCCC2)COC1 | -51.8 |
| Cc1cc(NC(=O)N2CCC[C@@H]2CO)nn1-c1cccc(Cl)c1 | -1.08 |
| CCc1cnc(N)nc1NCCn1cc(Cl)cn1 | 1.5 |
| CCOC(C)c1noc(CN2CCN(c3nnc(C)s3)CC2)n1 (stereo not given) | -11.1 |
| CC(C)CN1CCC2(C=C(C(=O)N(C)C)c3ccccc32)CC1 | -97.4 |
| Cc1nnc2n1CCN(Cc1csc(-c3cnn(C)c3)n1)C2 | -3.5 |
| Cc1cccc(CN2CCc3nnc(CO)n3CC2)n1 | 6.41 |
| CCC(CN1CCCCC1)NC(=O)C1(c2cccc(F)c2)CC1 (stereo not given) | 0.689 |
| CN(C)CCN1CCOCC2(CCCN(C(=O)Cc3ccccc3)C2)C1 (stereo not given) | 2.14 |
| CC(C)(O)CCc1cccc(C(=O)N2Cc3cnn(CCO)c3C2)c1 | 4.62 |
| CC(=O)NCCC(=O)Nc1sccc1C(=O)C(C)(C)C | -46.3 |
| O=C(c1ccccn1)N1CC[C@H]2C(=O)N(c3ccsc3)CCO[C@H]2C1 | 11.6 |
| CNS(=O)(=O)CC(=O)N(C1CCCC1)C1CC1 | -2.78 |
| COc1c(CNC(c2ccccc2F)c2nccn2C)c(C)nn1C (stereo not given) | -13.9 |
| Cc1cccc(N2CCC3(CCCN(C(=O)c4cccnc4)C3)C2)n1 (stereo not given) | 0.677 |

| Structure (SMILES) | cytotoxicity at 10 µM [%] |
| --- | --- |
| CCn1cc(CN(C)C(=O)c2cc(C(F)(F)F)n(C)n2)cn1 | 10.4 |
| COc1ccccc1CN1CC(O)CN(C(=O)OCC(C)C)CC1=O (stereo not given) | -6.19 |
| CC(=O)Nc1ccc2nc(-c3nccn3CCCN(C)C)ccc2c1 | -6.07 |
| COCCN(Cc1ccc(C)cc1)Cc1nccn1C | -63.3 |
| CSc1cc2c(cc1NC(=O)NCC(C)(C)C(N)=O)OCCO2 | -10.9 |
| CCS(=O)(=O)N1CCN(Cc2ccncc2)c2nc(C)ccc2C1 | -70.8 |
| CCN1CCN(C(C)CNC(=O)Nc2nc3ccccc3s2)CC1 (stereo not given) | -2.32 |
| O=C(CCn1cccn1)NS(=O)(=O)N1CCCc2ccccc21 | 5.65 |
| Cc1nn(-c2ccccc2Cl)c(C)c1CCC(=O)O | 4.68 |
| CN(C)c1ncnc2c1CCN(C(=O)c1cccnc1)CC2 | -79.8 |
| COCCNC(=O)[C@H]1CN(Cc2nccs2)C[C@H]2OCC[C@@H]12 | -11.6 |
| COCCCn1ccc(NC(=O)NCCCn2ccnc2)n1 | -3.04 |
| Cc1ccoc1C(=O)N1C[C@H]2CCC[C@@]2(COCc2ccncc2)C1 | 9.56 |
| Cc1ccc(C(C(=O)O)N(C)CCCN2CCOCC2)c(C)c1 (stereo not given) | 0.129 |
| COc1ccnc(CN2CCCC(CCc3ccccc3)C2)c1OC (stereo not given) | 0.979 |
| CCN1CCN(C(=O)COCc2cccc(OC)c2)CC1 | -11.5 |
| CN(C)C(=O)CN1CCN(c2ncccn2)[C@@H]2CS(=O)(=O)C[C@@H]21 | -3.01 |
| Cc1n[nH]c(C)c1CNCC(O)c1cccc(Cl)c1 (stereo not given) | 4.91 |
| CCCn1c(NC(=O)CNC(=O)OCC)nc2ccccc21 | -4.41 |
| Cc1cc(C)nc(N(C)CCn2ccnc2C)n1 | -5.42 |
| Cc1ccc(C(=O)N2CCN(CCCSCC#N)CC2)cc1F | -145 |
| Cn1nccc1CNS(=O)(=O)c1cc(F)ccc1Br | 11.8 |

| Structure (SMILES) | cytotoxicity at 10 µM [%] |
| --- | --- |
| CCc1cnc(CNC(=O)NC2CCN(C3CCCC3)CC2)s1 | -1.06 |
| CNc1cc(N2CCCC2CNCc2cnc(C)cn2)ncn1 (stereo not given) | -4.51 |
| COCCOc1ccccc1C(=O)N(C)Cc1ncc(C)c(OC)c1C | -1.61 |
| CC(C)C(=O)N1CCc2onc(C(=O)NCCN(C)C)c2C1 | 5.56 |
| Cc1ccc(N2CCCN(C(=O)C(C)OCC3CC3)CC2)nn1 (stereo not given) | 0.0479 |
| CN(C)CC1(O)CCN(S(=O)(=O)c2ccc(F)cc2)C1 (stereo not given) | -3.09 |
| Cc1cc(CN2C[C@@H]3COC[C@H](C(=O)N4CCCCO4)[C@@H]3C2)oc1C | -74.1 |
| Cc1cn(-c2ccccc2)nc1NS(=O)(=O)c1cc(C(=O)O)sc1C | -4.87 |
| O=C(NCc1ccccc1)N1CCC2(CC(=O)N(c3ccsc3)C2)C1 (stereo not given) | -9.64 |
| CC(C)CCCNC(=O)Nc1ccc(Cl)c(C(N)=O)c1 | -0.252 |
| CN(C)C(=O)Cn1ccc2cc(NC(=O)N3CCSCC3)ccc21 | 5.25 |
| CN(C)c1ncc(-c2cncn2CCc2ccc3c(c2)OCCO3)cn1 | -1.04 |
| CCCn1c(N2CCCC(C)C2)nc2c(C)nn(C)c2c1=O (stereo not given) | 13.4 |
| Cc1ccc(C(=O)N2CCC3(CC2)CN(c2ccccn2)CCO3)cc1 | -75.4 |
| Cc1noc(C)c1CN(C)CC(=O)N1CCc2sccc2C1 | -19.4 |
| CC(C)(C)CN1CCCC(O)(CN2CCc3[nH]ncc3C2)C1=O (stereo not given) | -5.14 |
| CC(C)N(C)S(=O)(=O)N1CCCC1CC(=O)c1cccs1 (stereo not given) | 5.17 |
| Cc1ccc(C)c(CS(=O)(=O)CC(=O)NC(C)c2ccc(F)cc2F)c1 (stereo not given) | 9.71 |
| O=C1CC(Nc2ccc3nccnc3n2)CN1c1ccccc1 (stereo not given) | -7.76 |
| c1cnc(N2CCCC(NCc3cccc4c3OCCO4)C2)nc1 (stereo not given) | -8.18 |
| C[C@@H]1CN(Cc2ccco2)CCN1C(=O)Cc1ccccc1F | 4.94 |
| COCCOCC(=O)N1C[C@@H]2CC[C@H](Oc3ccccc3)[C@@H]2C1 | -27.9 |
